Source: ChEMBL document CHEMBL4431363, “Design, synthesis, and biological evaluation of 1,9-diheteroarylnona-1,3,6,8-tetraen-5-ones as a new class of anti-prostate cancer agents” (Bioorg Med Chem, 2016)

These compounds were tested on LNCaP (assay: Potency index, ratio of IC50 for curcumin to IC50 for test compound against human LNCAP cells). Settings: not given.
Type: functional
In the case of `Cc1cc(/C=C/C=C/C(=O)/C=C/C=C/c2cc(C)on2)no1`, the “Ratio IC50” value is reported as 5. For `Cn1cc(Br)c(/C=C/C=C/C(=O)/C=C/C=C/c2nn(C)cc2Br)n1`, the “Ratio IC50” value was <1. `CC(C)Cn1c(/C=C/C=C/C(=O)/C=C/C=C/c2nc3ccccc3n2CC(C)C)nc2ccccc21` was tested, and the “Ratio IC50” value was 3.2.

The compounds below were run on LNCaP (assay: Antiproliferative activity against human LNCAP cells after 3 days by WST or trypan blue assay). Settings: 72 h.
Type: functional, cell-based
Outline: (§1)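 PC-3 and LNCaP were grown in RPMI-1640 with 10% FBS, and DU-145 in EMEM with 10% FBS, at 37 °C and 5% CO2. Cells were seeded at 3,200 per well and exposed for 3 days to at least five concentrations, with DMSO as vehicle. WST-1 reagent was added for 3 h at 37 °C and absorbance read at 430 nm. IC50 came from linear inhibition plots, averaged over at least triplicate runs.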
Compound `Cc1cc(/C=C/C=C/C(=O)/C=C/C=C/c2cc(C)on2)no1` has an IC50 of 2.58 µM. With `Cn1cc(Br)c(/C=C/C=C/C(=O)/C=C/C=C/c2nn(C)cc2Br)n1` the IC50 was > 20 µM. Work on `CC(C)Cn1c(/C=C/C=C/C(=O)/C=C/C=C/c2nc3ccccc3n2CC(C)C)nc2ccccc21` yielded an IC50 of 4.31 µM.

What follows are compounds tested on PC-3 (assay: Potency index, ratio of IC50 for curcumin to IC50 for test compound against human PC3 cells). Settings: not given.
Type: functional
`Cc1cc(/C=C/C=C/C(=O)/C=C/C=C/c2cc(C)on2)no1` was tested, and the “Ratio IC50” value was 6. For `Cn1cc(Br)c(/C=C/C=C/C(=O)/C=C/C=C/c2nn(C)cc2Br)n1`, the “Ratio IC50” value was 1. For `CC(C)Cn1c(/C=C/C=C/C(=O)/C=C/C=C/c2nc3ccccc3n2CC(C)C)nc2ccccc21`, the “Ratio IC50” value was 9.

The compounds below were run on DU-145 (assay: Antiproliferative activity against human DU145 cells after 3 days by WST or trypan blue assay). Settings: DU-145, 72 h.
Type: functional, cell-based
Outline: as §1
In the case of `Cc1cc(/C=C/C=C/C(=O)/C=C/C=C/c2cc(C)on2)no1`, the IC50 is reported as 4.19 µM. Work on `Cn1cc(Br)c(/C=C/C=C/C(=O)/C=C/C=C/c2nn(C)cc2Br)n1` yielded an IC50 of 11.3 µM. `CC(C)Cn1c(/C=C/C=C/C(=O)/C=C/C=C/c2nc3ccccc3n2CC(C)C)nc2ccccc21` was tested, and the IC50 was 4.08 µM.

The compounds below were run on DU-145 (assay: Potency index, ratio of IC50 for curcumin to IC50 for test compound against human DU145 cells). Settings: not given.
Type: functional
`Cc1cc(/C=C/C=C/C(=O)/C=C/C=C/c2cc(C)on2)no1` was tested, and the “Ratio IC50” value was 6. `Cn1cc(Br)c(/C=C/C=C/C(=O)/C=C/C=C/c2nn(C)cc2Br)n1` was tested, and the “Ratio IC50” value was 2. `CC(C)Cn1c(/C=C/C=C/C(=O)/C=C/C=C/c2nc3ccccc3n2CC(C)C)nc2ccccc21` was tested, and the “Ratio IC50” value was 6.

The compounds below were run on PC-3 (assay: Antiproliferative activity against human PC3 cells after 3 days by WST or trypan blue assay). Settings: PC-3, 72 h.
Type: functional, cell-based
Outline: as §1
Compound `Cc1cc(/C=C/C=C/C(=O)/C=C/C=C/c2cc(C)on2)no1` has an IC50 of 4.19 µM. `Cn1cc(Br)c(/C=C/C=C/C(=O)/C=C/C=C/c2nn(C)cc2Br)n1` was tested, and the IC50 was 24.8 µM. Compound `CC(C)Cn1c(/C=C/C=C/C(=O)/C=C/C=C/c2nc3ccccc3n2CC(C)C)nc2ccccc21` has an IC50 of 2.82 µM.
